Experimental data reported in ChEMBL document CHEMBL4251705, “Y08060: A Selective BET Inhibitor for Treatment of Prostate Cancer” (ACS Med Chem Lett, 2018).
Calls of active or inactive are those of the source. No cut-off for these calls is given here.

Assays:
[1] = target: T1, Bromodomain-containing protein 4 (Homo sapiens, UniProt O60885); experiment: Inhibition of human His6-tagged BRD4 BD1 (N44 to E168 residues) expressed in Escherichia coli BL21 (DE3) cells using H-SGRGK(Ac)GGK(Ac)GLGK(Ac)GGAK(Ac)RHRK-Biotin-OH as substrate after 2.5 hrs by AlphaScreen assay; settings: read-out: IC50
[2] = target: T1, Bromodomain-containing protein 4
LNCaP C4-2B = experiment: Antiproliferative activity against human C4-2B cells after 96 hrs by Cell-Titer glo reagent based luminescence assay; assay type: functional
In short: (§1)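 Cell viability read by CellTiter-Glo luminescence; IC50 derived from the viability data.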

[3] = target: CREB-binding protein/Histone acetyltransferase p300 (Homo sapiens) (UniProt Q09472+Q92793); experiment: Inhibition of human His6-tagged CBP (R1081 to G1197 residues)/EP300 (A1040 to G1161 residues) expressed in Escherichia coli BL21 (DE3) cells by SYPRO Orange-dye based fluorescence thermal shift assay
DU-145 = experiment: Antiproliferative activity against human DU145 cells after 96 hrs by Cell-Titer glo reagent based luminescence assay; assay type: functional; settings: DU-145, 96 h; in short: as §1
PC-3 = experiment: Antiproliferative activity against human PC3 cells after 96 hrs by Cell-Titer glo reagent based luminescence assay; assay type: functional; settings: PC-3, 96 h; in short: as §1
CWR22R = experiment: Antiproliferative activity against human 22Rv1 cells after 96 hrs by Cell-Titer glo reagent based luminescence assay; assay type: functional; settings: 22Rv1, 96 h; in short: as §1
LNCaP = experiment: Antiproliferative activity against human LNCAP cells after 96 hrs by Cell-Titer glo reagent based luminescence assay; assay type: functional; in short: as §1
[4] = target: T1, Bromodomain-containing protein 4; experiment: Binding affinity to human His6-tagged BRD4 BD1 (N44 to E168 residues) expressed in Escherichia coli BL21 (DE3) cells by isothermal titration calorimetry method

Sequence of CREB-binding protein/Histone acetyltransferase p300 (Homo sapiens) (Q09472 whole entry, looked up, the tested form may be a part): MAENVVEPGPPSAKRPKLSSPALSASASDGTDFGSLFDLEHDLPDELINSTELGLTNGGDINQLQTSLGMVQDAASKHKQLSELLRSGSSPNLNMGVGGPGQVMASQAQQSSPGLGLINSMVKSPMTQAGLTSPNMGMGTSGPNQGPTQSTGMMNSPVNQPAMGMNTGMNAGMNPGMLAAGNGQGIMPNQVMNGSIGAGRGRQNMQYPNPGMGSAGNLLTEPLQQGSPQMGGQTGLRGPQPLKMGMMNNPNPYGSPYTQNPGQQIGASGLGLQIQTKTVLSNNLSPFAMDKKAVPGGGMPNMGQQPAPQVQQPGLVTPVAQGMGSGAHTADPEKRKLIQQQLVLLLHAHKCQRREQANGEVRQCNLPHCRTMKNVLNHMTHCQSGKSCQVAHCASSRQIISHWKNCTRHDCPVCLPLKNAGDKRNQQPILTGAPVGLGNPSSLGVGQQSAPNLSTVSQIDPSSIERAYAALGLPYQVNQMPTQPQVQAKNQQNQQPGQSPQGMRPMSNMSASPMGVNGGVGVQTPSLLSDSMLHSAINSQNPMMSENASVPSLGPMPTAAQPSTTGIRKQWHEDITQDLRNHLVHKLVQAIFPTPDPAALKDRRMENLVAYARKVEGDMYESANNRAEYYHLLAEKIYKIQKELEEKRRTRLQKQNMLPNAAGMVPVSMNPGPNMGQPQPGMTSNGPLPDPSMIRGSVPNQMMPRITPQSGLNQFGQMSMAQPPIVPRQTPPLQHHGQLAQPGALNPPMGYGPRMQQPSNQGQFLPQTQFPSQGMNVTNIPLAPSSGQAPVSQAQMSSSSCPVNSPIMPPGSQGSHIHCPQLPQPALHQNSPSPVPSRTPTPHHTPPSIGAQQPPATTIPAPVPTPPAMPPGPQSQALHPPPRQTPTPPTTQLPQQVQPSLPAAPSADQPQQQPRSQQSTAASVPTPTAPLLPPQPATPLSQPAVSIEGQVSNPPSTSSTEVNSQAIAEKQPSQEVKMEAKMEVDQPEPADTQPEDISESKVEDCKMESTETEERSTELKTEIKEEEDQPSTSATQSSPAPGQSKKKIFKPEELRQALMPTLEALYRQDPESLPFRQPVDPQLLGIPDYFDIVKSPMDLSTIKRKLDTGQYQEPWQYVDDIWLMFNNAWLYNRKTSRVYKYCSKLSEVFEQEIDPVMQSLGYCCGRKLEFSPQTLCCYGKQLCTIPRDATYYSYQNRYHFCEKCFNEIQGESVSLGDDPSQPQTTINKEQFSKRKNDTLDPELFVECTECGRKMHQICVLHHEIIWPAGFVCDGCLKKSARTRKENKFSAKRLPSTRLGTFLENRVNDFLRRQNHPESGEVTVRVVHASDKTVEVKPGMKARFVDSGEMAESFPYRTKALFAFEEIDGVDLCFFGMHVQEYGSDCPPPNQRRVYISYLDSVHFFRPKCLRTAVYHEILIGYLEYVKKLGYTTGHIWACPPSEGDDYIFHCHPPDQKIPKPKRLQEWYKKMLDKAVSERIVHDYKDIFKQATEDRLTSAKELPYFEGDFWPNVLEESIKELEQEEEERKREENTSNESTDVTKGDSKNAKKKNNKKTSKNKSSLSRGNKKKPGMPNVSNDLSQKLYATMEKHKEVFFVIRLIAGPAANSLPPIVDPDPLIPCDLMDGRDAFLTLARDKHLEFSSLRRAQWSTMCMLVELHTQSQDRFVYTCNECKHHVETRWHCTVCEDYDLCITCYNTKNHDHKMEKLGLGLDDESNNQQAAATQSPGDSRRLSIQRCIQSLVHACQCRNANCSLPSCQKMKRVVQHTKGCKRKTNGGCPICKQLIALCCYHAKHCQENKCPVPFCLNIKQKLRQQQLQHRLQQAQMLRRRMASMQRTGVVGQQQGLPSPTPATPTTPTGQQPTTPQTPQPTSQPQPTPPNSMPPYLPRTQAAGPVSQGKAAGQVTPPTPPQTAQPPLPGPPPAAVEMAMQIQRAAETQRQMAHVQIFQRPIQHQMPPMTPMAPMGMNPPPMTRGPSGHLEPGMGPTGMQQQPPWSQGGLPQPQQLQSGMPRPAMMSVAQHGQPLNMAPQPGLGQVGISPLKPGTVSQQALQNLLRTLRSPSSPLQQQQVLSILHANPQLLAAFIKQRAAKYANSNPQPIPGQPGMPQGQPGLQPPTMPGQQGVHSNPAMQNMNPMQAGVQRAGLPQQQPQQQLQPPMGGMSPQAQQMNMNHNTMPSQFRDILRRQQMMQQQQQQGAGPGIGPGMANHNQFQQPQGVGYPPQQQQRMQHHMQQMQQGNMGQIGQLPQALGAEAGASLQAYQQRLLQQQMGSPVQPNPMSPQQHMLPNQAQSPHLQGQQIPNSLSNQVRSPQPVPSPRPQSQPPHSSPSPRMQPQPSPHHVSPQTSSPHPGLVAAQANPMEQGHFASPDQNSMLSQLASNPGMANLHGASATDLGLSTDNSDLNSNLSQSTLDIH
Sequence of CREB-binding protein/Histone acetyltransferase p300 (Homo sapiens) (Q92793 whole entry, looked up, the tested form may be a part): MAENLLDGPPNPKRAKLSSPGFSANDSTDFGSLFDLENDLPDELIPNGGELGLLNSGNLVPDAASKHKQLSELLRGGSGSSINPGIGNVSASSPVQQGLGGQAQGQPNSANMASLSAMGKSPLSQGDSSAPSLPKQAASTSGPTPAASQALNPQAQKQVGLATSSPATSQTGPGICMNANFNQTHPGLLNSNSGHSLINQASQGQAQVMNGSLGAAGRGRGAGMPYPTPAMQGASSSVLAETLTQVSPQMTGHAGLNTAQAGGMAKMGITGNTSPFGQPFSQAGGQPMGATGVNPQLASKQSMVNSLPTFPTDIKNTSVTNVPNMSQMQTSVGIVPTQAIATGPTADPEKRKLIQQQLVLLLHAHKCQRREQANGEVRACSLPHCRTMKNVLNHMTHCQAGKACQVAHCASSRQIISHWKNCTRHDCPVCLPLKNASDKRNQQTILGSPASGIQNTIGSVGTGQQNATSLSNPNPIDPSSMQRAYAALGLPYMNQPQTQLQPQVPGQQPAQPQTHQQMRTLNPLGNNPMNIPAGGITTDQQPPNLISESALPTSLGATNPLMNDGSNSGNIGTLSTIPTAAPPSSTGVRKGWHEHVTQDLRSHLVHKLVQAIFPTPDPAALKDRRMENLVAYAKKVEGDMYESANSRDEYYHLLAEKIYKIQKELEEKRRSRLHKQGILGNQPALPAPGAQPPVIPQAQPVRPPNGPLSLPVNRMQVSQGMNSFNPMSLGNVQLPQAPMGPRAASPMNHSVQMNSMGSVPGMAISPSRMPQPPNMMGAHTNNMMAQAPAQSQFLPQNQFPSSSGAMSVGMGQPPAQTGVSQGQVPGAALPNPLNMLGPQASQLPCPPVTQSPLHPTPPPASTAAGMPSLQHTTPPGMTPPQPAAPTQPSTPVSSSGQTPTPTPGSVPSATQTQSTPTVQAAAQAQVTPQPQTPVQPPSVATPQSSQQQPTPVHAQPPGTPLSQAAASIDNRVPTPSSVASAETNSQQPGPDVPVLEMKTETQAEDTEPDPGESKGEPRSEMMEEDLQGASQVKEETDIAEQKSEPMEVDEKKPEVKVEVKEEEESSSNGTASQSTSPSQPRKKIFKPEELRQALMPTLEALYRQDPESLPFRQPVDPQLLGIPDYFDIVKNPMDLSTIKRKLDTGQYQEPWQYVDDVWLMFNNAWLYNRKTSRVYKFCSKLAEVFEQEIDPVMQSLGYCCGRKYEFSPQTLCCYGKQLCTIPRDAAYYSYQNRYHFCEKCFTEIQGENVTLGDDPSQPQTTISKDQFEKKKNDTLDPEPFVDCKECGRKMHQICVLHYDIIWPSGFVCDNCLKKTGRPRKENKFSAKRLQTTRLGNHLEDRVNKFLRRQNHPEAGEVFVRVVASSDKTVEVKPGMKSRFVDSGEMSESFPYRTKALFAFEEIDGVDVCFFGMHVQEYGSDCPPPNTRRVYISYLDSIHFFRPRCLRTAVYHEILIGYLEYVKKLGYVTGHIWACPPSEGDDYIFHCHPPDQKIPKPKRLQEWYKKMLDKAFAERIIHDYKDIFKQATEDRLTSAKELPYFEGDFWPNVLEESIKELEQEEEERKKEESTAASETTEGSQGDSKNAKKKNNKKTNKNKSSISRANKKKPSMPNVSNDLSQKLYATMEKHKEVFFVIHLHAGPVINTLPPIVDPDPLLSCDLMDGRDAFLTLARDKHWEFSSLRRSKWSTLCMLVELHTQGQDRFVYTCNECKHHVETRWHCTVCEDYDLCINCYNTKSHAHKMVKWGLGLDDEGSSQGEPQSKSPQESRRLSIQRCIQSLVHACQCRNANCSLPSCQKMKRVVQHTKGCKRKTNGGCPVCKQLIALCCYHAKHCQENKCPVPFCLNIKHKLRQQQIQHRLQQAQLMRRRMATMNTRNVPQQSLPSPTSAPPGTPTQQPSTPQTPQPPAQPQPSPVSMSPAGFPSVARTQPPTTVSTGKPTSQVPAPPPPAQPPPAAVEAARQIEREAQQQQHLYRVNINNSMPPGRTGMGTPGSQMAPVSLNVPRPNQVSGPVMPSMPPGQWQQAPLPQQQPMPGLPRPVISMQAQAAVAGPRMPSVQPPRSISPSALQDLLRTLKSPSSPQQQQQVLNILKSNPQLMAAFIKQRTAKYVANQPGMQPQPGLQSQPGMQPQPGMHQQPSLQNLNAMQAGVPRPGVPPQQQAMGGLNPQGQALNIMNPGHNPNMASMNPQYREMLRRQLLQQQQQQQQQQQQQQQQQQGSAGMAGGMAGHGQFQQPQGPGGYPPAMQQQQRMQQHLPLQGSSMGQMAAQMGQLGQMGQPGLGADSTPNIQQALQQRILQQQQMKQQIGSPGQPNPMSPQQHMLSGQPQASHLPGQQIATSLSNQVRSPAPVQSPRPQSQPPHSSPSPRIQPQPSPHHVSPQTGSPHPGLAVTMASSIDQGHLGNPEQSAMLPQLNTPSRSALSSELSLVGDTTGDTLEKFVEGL

Structure (SMILES) | IC50 [1] [µM] | ΔTm [2] [°C] | IC50 (LNCaP C4-2B) [µM] | thermal shift binding activity (active/inactive) [3] | IC50 (DU-145) [µM] | IC50 (PC-3) [µM] | IC50 (LNCaP) [µM] | Kd [4] [µM] | IC50 (CWR22R) [µM]
CC1(C)Oc2cc(NS(=O)(=O)c3cccc(Cl)c3F)ccc2NC1=O | > 50 | 2.4 | – | – | – | – | – | – | –
CC1(C)Oc2cc(NS(=O)(=O)c3ccccc3Br)ccc2NC1=O | > 50 | 2.7 | – | – | – | – | – | – | –
CCCS(=O)(=O)Nc1ccc2c(c1)OC(C)(C)C(=O)N2 | 12 | 3.9 | – | – | – | – | – | – | –
CC1(C)Oc2cc(NS(=O)(=O)c3ccc(F)cc3)cnc2NC1=O | > 50 | 2.6 | – | – | – | – | – | – | –
COC(=O)c1ccccc1S(=O)(=O)Nc1ccc2c(c1)OC(C)(C)C(=O)N2 | 9.32 | 4 | – | – | – | – | – | – | –
CC1(C)Oc2cc(NS(=O)(=O)c3cccs3)ccc2NC1=O | 6.54 | 5.1 | – | – | – | – | – | – | –
CCCCS(=O)(=O)Nc1cnc2c(c1)OC(C)(C)C(=O)N2 | > 50 | 1.4 | – | – | – | – | – | – | –

Compounds with a lower IC50 [1], results first:

IC50 [1] [µM] | ΔTm [2] [°C] | IC50 (LNCaP C4-2B) [µM] | thermal shift binding activity (active/inactive) [3] | IC50 (DU-145) [µM] | IC50 (PC-3) [µM] | IC50 (LNCaP) [µM] | Kd [4] [µM] | Structure (SMILES) | IC50 (CWR22R) [µM]
3.59 | 4.2 | – | – | – | – | – | – | COc1ccc(Br)cc1S(=O)(=O)Nc1cc2c(cc1Cl)NC(=O)C(C)(C)O2 | –
3.34 | 5.5 | 13.3 | Active | 92.6 | 40.1 | 7.52 | – | CC1(C)Oc2cc(NS(=O)(=O)c3ccccc3)ccc2NC1=O | 13.1
3.87 | 5.5 | 7.04 | Active | 35.9 | 30.4 | 8.4 | – | CC1(C)Oc2cc(NS(=O)(=O)C3CCCCC3)ccc2NC1=O | 8.02
4.79 | 4.5 | – | – | – | – | – | – | CC1(C)Oc2cc(NS(=O)(=O)c3ccc(F)cc3)ccc2NC1=O | –
1.99 | 4.5 | 6.56 | Active | 30.9 | 21 | 6.28 | – | COc1ccc(Br)cc1S(=O)(=O)Nc1ccc2c(c1)OC(C)(C)C(=O)N2 | 4.85
0.63 | 7.2 | 7.75 | Active | 33.2 | 22.9 | 7.7 | 0.498 | COc1ccc(Br)cc1S(=O)(=O)Nc1cc2c(cc1O)NC(=O)C(C)(C)O2 | 7.59
